Measurements taken from the EternaBench riboswitch data.

System: MS2 coat protein
Test: apparent Kd, MS2 coat protein; higher = weaker binding; RNA-MaP array; FMN 200 µM where present
Procedure, shortened: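 The apparent Kd is reported as the median of filtered per-cluster binding-curve fits. To get these curves, designs transcribed by stalled E. coli RNA polymerase on Illumina sequencing-chip clusters were titrated with SNAP-549-labelled MS2 coat protein from 0.7 or 1.5 nM, doubling to 3 µM. Titrations were run without and then with constant ligand in 100 mM Tris-HCl pH 7.5, 80 mM KCl, 4 mM MgCl2, BSA, DTT, yeast tRNA and Tween-20, and green signal was normalised to red-channel RNA signal and control-cluster median Fmax.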

[1] = designed as: OFF switch for flavin mononucleotide, no ligand
[2] = ligand present: flavin mononucleotide, designed as: OFF switch for flavin mononucleotide
[3] = designed as: ON switch for flavin mononucleotide, no ligand
[4] = ligand present: flavin mononucleotide, designed as: ON switch for flavin mononucleotide

Sequence | apparent Kd [1] [nM] | apparent Kd [2] [nM] | apparent Kd [3] [nM] | apparent Kd [4] [nM]
GGCUAGUGAGGAUAUACGUGCACUCCUCAGUCGCCAGUCGGACAUGAGGAUCACCCAUGUAGAAGGUAUCGGCA | 27.8 | 30.2 |  | 
GGCUGUCUCGCAGGAUAUGCUGAUCAGAAACUAGCAGAAGGGUGAUCCAGUCGAGGUUUGACAUGAGGAUCACCCAUGUGGAGU |  |  | 29.4 | 55.8
GGGAAGUAAGGAUAUGCUGCUCGUCACUUGCGUGAUGAGUAGCAGAAGGUACAUGAGGAUCACCCAUGUAAAGA | 29.7 | 26.9 |  | 
GGGAGUGGAGGGAAUAACAUGAGGAUCACCCAUGUAUGGGAGAGAAGGCAGGUCGGAGGGCGGUCUGAGGAUAUUUAGACUCCU |  |  | 8.96 | 7.43
GGGAUCAUCGGAGGAUAUCAUGUAGAUACAUGAGGAUCACCCAUGUCGAUGGAGACAUCGGAGAUUGAGAAGGCCGAUGAUCCG |  |  | 741 | 28.9
GGGAUGCUAGGAUAUACAUCGGGCUCCAGGAUGUUCCGGGAACAUGAGGAUCACCCAUGUAGAAGGAGCUAAAG | 67.9 | 53.5 |  | 
GGGCCCGGUGUGAGGAUAUGCCCGGGUAAAUUUGGGCAGAAGGCACAUGAGGAUCACCCAUGUAAGCCGGGUUU | 14.8 | 12.9 |  | 
GGGCGUAAUACAUGAGGAUCACCCAUGUCAGAAAGGGUAAUCAGAAGGUACUAUUAGAGAAAGAGUAAGGAUAUGAAUACGCCC |  |  | 876 | 169
GGGUACAUCGGAGGAUAUCAUGUAAAUACAUGAGGAUCACCCAUGUCGAUGGAGACAUCGGAGAUCGAGAAGGCCGAUGUACCG |  |  | 168 | 294
GGGUACAUCGGAGGAUAUCAUGUAAAUACAUGAGGAUCACCCAUGUCGAUGGAGACAUCGGAGAUUGAGAAGGCCAAUGUACCG |  |  | 180 | 8.76
GGGUACAUCGGAGGAUAUCAUGUAAAUACAUGAGGAUCACCCAUGUCGAUGGAGACAUCGGAGAUUGAGAAGGCCGACGUACCG |  |  | 187 | 9.15
GGGUACAUCGGAGGAUAUCAUGUAAAUACAUGAGGAUCACCCAUGUCGAUGGAGACAUCGGAGAUUGAGAAGGCCGAUGAACCG |  |  | 165 | 8.52
GGGUACAUCGGAGGAUAUCAUGUAAAUACAUGAGGAUCACCCAUGUCGAUGGAGACAUCGGAGAUUGAGAAGGCCGAUGUACCU |  |  | 152 | 8.75
GGGUACAUCGGAGGAUAUCAUGUAAAUACAUGAGGAUCACCCAUGUCGAUGGAGACAUCGGAGAUUGAGAAGGCCGAUGUAGCG |  |  | 190 | 9.12
GGGUACAUCGGAGGAUAUCAUGUAAAUACAUGAGGAUCACCCAUGUCGAUGGAGGCAUCGGAGAUUGAGAAGGCCGAUGUACCG |  |  | 566 | 17.6
GGGUACAUCGGAGGAUAUCAUGUAAAUACAUGAGGAUCACCCAUGUUGAUGGAGACAUCGGAGAUUGAGAAGGCCGAUGUACCG |  |  | 41.9 | 6.03
GGGUACAUCGGAGGAUAUCAUGUAACUACAUGAGGAUCACCCAUGUCGAUGGAGACAUCGGAGAUUGAGAAGGCCGAUGUACCG |  |  | 261 | 10.1
GGGUACAUCGGAGGAUAUCCUGUAAAUACAUGAGGAUCACCCAUGUCGAUGGAGACAUCGGAGAUUGAGAAGGCCGAUGUACCG |  |  | 35 | 6.74
GGGUCAACAUGAGGAUCACCCAUGUAGGAUAUCGCUAUUGUAAUCAUGAAACAUGAUUACAAUAGCGAGAAGGACAUAUGUCCC | 9 | 11.8 |  | 
GGGUGCCCUGCAGAAGCGACAUGAGGAUCACCCAUGUAACGUAGAAGGGCCCGGAACUAAGGUGGGCAGGAUAUACUGUUAGGU | 6.76 |  |  | 
GGGUUCAUGUAAGGAUAUGUAUUGUUAAUCGGAGCAGAAGGUACAUGAGGAUCACCCAUGUCAACCUAGAGCAGGGCUUCUUAA | 23.7 | 45.2 |  | 
GGUACUAUCACAGGAUAUGCUUUCCUUUGGGAAGCAGAAGGGUGUAACAUGAGGAUCACCCAUGUGGUGCCCGGGCGUGAGCCC |  |  | 51.7 | 14.8
GGUACUCAAAGAGUACCAAUACGAACAUGAGGAUCACCCAUGUAGGAUAUGCUACUCAAAGAGUAGCAGAAGGACAUGUGCUUU | 38.8 | 252 |  | 
GGUACUCAAAGAGUACCAAUACGAACAUGAGGAUCACCCAUGUAGGAUAUGCUACUCAAAGAGUAGCAGAAGGAUAUGAUCCAU | 77.2 | 105 |  | 
GGUACUCAAAGAGUACCAAUACGAACAUGAGGAUCACCCAUGUAGGAUAUGUUUUCGCCGGAGUAUCAGAAGGACAUGUGCCUA | 10.9 | 9.15 |  | 
GGUCAGCUAGGAUAUACAUGAGGAUCACCCAUGUACUGACCCAUGCGGGAGUCCGCAUGUAGAAGGAGCAAAAU | 20.9 | 22.6 |  | 
GGUCCACAUGAGGAUCACCCAUGUUAGGAUAUCUCGCCCGAGUCGUUAUGGGCCAGGCAGAGAAGGAAUGUGAA | 20.4 | 18.8 |  | 
GGUCCAUCAUGAGGAUAUGGCACCUUAUUGGUGCCAGAAGGCAUGUCUAUAGACAUGAGGAUCACCCAUGUGAUAAAUUGGACC |  |  | 523 | 49.9

Sequence | apparent Kd [1] [nM] | apparent Kd [2] [nM] | apparent Kd [3] [nM] | apparent Kd [4] [nM]
GGUCCAUCAUGAGGAUAUGGCACCUUAUUGGUGCCAGAAGGCGUGUCUAUAGACAUGAGGAUCACCCAUGUAAUAAAUUGGACC |  |  | 614 | 49.6
GGUCCAUUAUGAGGAUAUGGCACCUUAUUGGUGCCAGAAGGCAUGUCUAUAGACAUGAGGAUCACCCAUGUAUUAAUUUGGACC |  |  | 360 | 41.4
GGUCGUCACAUGAACAUGAGGAUCACCCAUGUAACUAGACAUGAGGAUAUGGAUCCUAAUUGGAUCCAGAAGGCAUGGACGACC |  |  | 203 | 31.2
GGUGAAUGAACAUGAGGAUCACCCAUGUCCAGGAAACUGAAUGAGGAUAUCCAUAGCAAAGCUAUGGAGAAGGCAUGGGUCACC |  |  | 562 | 241
GGUGCCAUGUAGAAGGCAGACCUGAUUCAGAUCUGAGGAUAUACAUGAGGAUCACCCAUGUAAAGGCACCGCACGAGAGUGCAA | 6.05 | 8.57 |  | 
GGUGCGUAUGUGAGGAUAUGCUGGUCCUUGGCUCGGCAGAAGGCACAUGAGGAUCACCCAUGUGGUGUCGUGCC | 16.9 | 37.7 |  | 
GGUGCGUAUGUGAGGAUAUGCUGGUCCUUGGGUCGGCAGAAGGCACAUGAGGAUCACCCAUGUGGUGUCGUUCC | 86.2 | 86.5 |  | 
GGUGCGUGUAAAGGAUAUAUGUACUGAGAGGACAUAGAAGGUUACAUGAGGAUCACCCAUGUAGGAAGCGAAAGUUAUCACGUG | 11.7 | 25.3 |  | 
GGUGCGUUUGUGAGGAUAUGCUGGUCCUUGGAUCAGCAGAAGGCACAUGAGGAUCACCCAUGUGGUGUCGGUCC | 416 | 37.6 |  | 
GGUGCGUUUGUGAGGAUAUGCUGGUCCUUGGAUCAGCAGAAGGCACAUGAGGAUCACCCAUGUGGUGUCGUUCC | 181 | 143 |  | 
GGUGCGUUUGUGAGGAUAUGCUGGUCCUUGGGUCAGCAGAAGGCACAUGAGGAUCACCCAUGUGGUGUCGUACC | 358 | 42.9 |  | 
GGUGCUAUGUAGAAGGCAGAUCUGAUUCAGAUCUGAGGAUAUACAUGAGGAUCACCCAUGUUAAGCACCAGCACGAGAGUGCAA | 6.49 | 11.2 |  | 
GGUGGACAUGAGGAUCACCCAUGUGAGGAUAUCGGCCGGUGCGUGGUGGCUGGCGUCUCGAGAAGGCACAUAGU | 92.1 | 166 |  | 
GGUGGACAUGAGGAUCACCCAUGUGAGGAUAUCGGCUGGCUAGCGGCGGACGGCUUCUCGAGAAGGCGCAUUGU | 57.8 | 57.1 |  | 
GGUGGACAUGAGGAUCACCCAUGUGAGGAUAUCGGCUGGCUAGUGGCUGACGGCUGCUCGAGAAGGCGCAUUGU | 78.3 | 107 |  | 
GGUGUCAUCGAGAAGGCCUCAACAUGAGGAUCACCCAUGUUGUAAUAUGGGAGGAUAUCGAUGAUACAGCUACGUUUCGUAGCC |  |  | 20.7 | 6.23
GGUGUCAUCGAGAAGGCCUCAACAUGAGGAUCACCCAUGUUGUAAUAUGGGAGGAUAUCGAUGAUACAGCUACGUUUCGUAGCU |  |  | 20.2 | 5.86
GGUGUCGCAUGAGGAUAUGGUCAGCUUUGCUGACCAGAAGGCAUGUCAAUAGACAUGAGGAUCACCCAUGUAGUAAAGACACCA |  |  |  | 37.1
GGUGUGAGGCAGGAUAUGCUAUAUGUAAGUAAUGCAGAAGGGUCUACAUGAGGAUCACCCAUGUGUGCGGUAGA | 105 | 311 |  | 
GGUUAAUAUCGAGGAUAUGUCUAGACACAUGAGGAUCACCCAUGUAUGUGUAUAGAAGGCGAUAUUAACAGCAUGUUACAUGCC |  |  | 38.1 | 16.8
GGUUACAAGUAAGGAUAUGCAUAUGAAACAUAUGCAGAAGGUACAUGAGGAUCACCCAUGUUAUUGCAAAGCGAAUAAGUAACC | 15.6 | 20.9 |  | 
GGUUAGAAAGGAUAUACAUGUCGUGAGACAUCUUGCACCUAACAUGAGGAUCACCCAUGUAGAAGGUUCAAGCC | 17.4 | 30.5 |  | 
GGUUAUUGCAAGGAUAUGCUUUUUUUUGAAAUUGCAGAAGGUGCAACAUGAGGAUCACCCAUGUUGGAUGGGUU | 166 | 125 |  | 
GGUUCGGGAGGAUAUGUGUUUUUGGACAUGAGGAUCACCCAUGUUUUCAUGUUUUUUCCCACAGAAGGUUUGGGCC | 18.6 | 22.9 |  | 
GGUUGACAAAGUCAACCAAUUCGAACAUGAGGAUCACCCAUGUAGGAUAUGCUACUCAAAGAGUAGCAGAAGGACAUGUGCCUU | 34.3 | 188 |  | 
GGUUGACGACAAUUACAUGAGGAUCACCCAUGUUUUGGGAUGCAGGAUAUGUGGUAUAUUAAUUAACAGAAGGGCAAUAAUUUU |  |  | 37.3 | 39.3
GGUUGGUAUUACAACGGCCUGAGGGAGGAUAUACAAGGCCGGCGUCGCACAUGAGGAUCACCCAUGUAGAAGGCCCAAGGCCUG | 6.97 | 12 |  | 
